Results reported in ChEMBL document CHEMBL1124823, “Antimitotic agents: synthesis of imidazo[4,5-c]pyridin-6-ylcarbamates and imidazo[4,5-b]pyridin-5-ylcarbamates” (J Med Chem, 1990).

Key:
L1210 [1] = assay: The compound was tested for cell growth inhibitory activity against lymphoid leukemia L1210 cell line.; format: functional, cell-based; conditions: Mus musculus
How it was run: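 Cultured lymphoid leukemia L1210 cells were grown with agent for 48 h. The value is the micromolar concentration that inhibits proliferation to 50% of control growth.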

Mus musculus [2] = assay: Increase in life span (ILS) in mice implanted intraperitoneally with lymphocytic leukemia P388 cells at a nontoxic dose of 100 mg/kg; format: functional; conditions: P388, ip, route intraperitoneal
Mus musculus [3] = assay: Increase in life span (ILS) in mice implanted intraperitoneally with lymphocytic leukemia P388 cells at a nontoxic dose of 100 mg/kg; toxic dose by weight loss when repeated; format: functional; conditions: P388, ip, route intraperitoneal
L1210 [4] = assay: Concentration that causes a mitotic index (number of cells in mitosis divided by total cells) of cultured lymphoid leukemia L1210 cells.; format: functional, Mus musculus
How it was run: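 Cultured lymphoid leukemia L1210 cells were exposed to agent for 12 h. Mitotic index was taken as the number of cells in mitosis divided by total cells. The value is the micromolar concentration giving a mitotic index of 0.5.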

Mus musculus [5] = assay: Increase in life span (ILS) in mice implanted intraperitoneally with lymphocytic leukemia P388 cells at a nontoxic dose of 200 mg/kg; toxic dose by weight loss when repeated; format: functional; conditions: P388, ip, route intraperitoneal
Mus musculus [6] = assay: Increase in life span (ILS) in mice implanted intraperitoneally with lymphocytic leukemia P388 cells at a nontoxic dose of 200 mg/kg; format: functional; conditions: P388, ip, route intraperitoneal
Mus musculus [7] = assay: Increase in life span (ILS) in mice implanted intraperitoneally with lymphocytic leukemia P388 cells at a nontoxic dose of 50 mg/kg; format: functional; conditions: P388, ip, route intraperitoneal
Mus musculus [8] = assay: Increase in life span (ILS) in mice implanted intraperitoneally with lymphocytic leukemia P388 cells at a nontoxic dose of 2 mg/kg; format: functional; conditions: P388, ip, route intraperitoneal

SMILES	IC50 (L1210 [1]) [nM]	MI0.5 (L1210 [4]) [µM]	also measured
CCOC(=O)Nc1cc2c(nc(SCc3ccc4c(c3)OCO4)n2N)c(N)n1	170		ILS at 100 mg/kg (Mus musculus [2]): 25%
CCOC(=O)Nc1cc2c(ncn2/N=C/c2ccccc2)c(N)n1	150	0.61	ILS at 100 mg/kg (Mus musculus [3]): 39%
CCOC(=O)Nc1cc(N/N=C/c2ccccc2)c2[nH]c(SCc3ccccc3)nc2n1	46000		
CCOC(=O)Nc1cc2c(nc(SCc3ccc(OC)cc3)n2N)c(N)n1	60		ILS at 100 mg/kg (Mus musculus [2]): 24%
CCOC(=O)Nc1cc(N/N=C/c2ccccc2)c2[nH]cnc2n1	250	0.94	ILS at 100 mg/kg (Mus musculus [3]): 46%
CCOC(=O)Nc1cc2c(nc(SCc3ccccc3)n2N)c(N)n1	600	1.6	ILS at 200 mg/kg (Mus musculus [5]): 39%
CCOC(=O)Nc1cc2c(nc(S)n2/N=C/c2ccccc2)c(N)n1	470	11	ILS at 200 mg/kg (Mus musculus [6]): 6%
CCOC(=O)Nc1cc(N/N=C/c2ccccc2)c2[nH]c(S)nc2n1	1500	5.5	ILS at 200 mg/kg (Mus musculus [6]): 10%
CCOC(=O)Nc1cc(N(C)/N=C/c2ccccc2)c2nc[nH]c2n1	3100		
CCOC(=O)Nc1cc(N/N=C/c2ccccc2)c(N)c(N)n1	4600	15	ILS at 50 mg/kg (Mus musculus [7]): 4%
CCOC(=O)Nc1cc2c(nc(S)n2N)c(N)n1	> 30000		
CCOC(=O)Nc1cc2c(nc(SCc3ccccc3)n2/N=C/c2ccccc2)c(N)n1	50000		
CCOC(=O)Nc1cc2[nH]c(-c3ccccc3)nc2c(N)n1	900	8	ILS at 200 mg/kg (Mus musculus [6]): 0%
CCOC(=O)Nc1cc2c(c(N)n1)N=C(c1ccccc1)CN2		0.0028	ILS at 2 mg/kg (Mus musculus [8]): 51%
